According to ChEMBL document CHEMBL1139579, “Structure-activity relationship of a series of cyclohexylpiperidines bearing an amide side chain as antagonists of the human melanocortin-4 receptor” (Bioorg Med Chem Lett, 2005):

Assays:
[1] = biological target: T1, Melanocortin receptor 4 (Homo sapiens, UniProt P32245); test: Stimulation of cAMP levels in the HEK293 cell line at 10 uM; format: functional, cell-based
In short: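 Agonism was measured as cAMP levels in HEK293 cells stably expressing human MC4R. The test ligand was applied at 10 μM, and the response was expressed relative to the response to α-MSH.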

[2] = biological target: T1, Melanocortin receptor 4; test: Inhibition of [125I]NDP-MSH (radioligand) binding to the hMC4R stably expressed in HEK293 cells; format: cell-based
In short: (§1)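 Competition binding was run on HEK293 cells stably transfected with human MC1R, MC3R, MC4R or MC5R, each receptor in its own line. The radioligand was [125I]-NDP-MSH. For the MC4R values, data are the average of two to three independent measurements.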

[3] = biological target: T2, Melanocortin receptor 3 (Homo sapiens, UniProt P41968); test: Inhibition of [125I]-NDP-MSH (radioligand) binding to the human MC3R stably expressed in HEK293 cells; format: cell-based; in short: as §1
[4] = biological target: Melanocortin receptor 5 (Homo sapiens, UniProt P33032); test: Inhibition of [125I]NDP-MSH (radioligand) binding to the human MC5R stably expressed in HEK293 cells; format: cell-based; in short: as §1
[5] = system: HEK293; test: (§2) Dose-dependent inhibition of cAMP production stimulated by 10 nM a-MSH in HEK293 cells; format: functional, cell-based; settings: Homo sapiens
In short: (§3)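 Functional antagonism was measured as inhibition of cAMP production in HEK293 cells stably expressing human MC4R. Cells were stimulated with 10 nM α-MSH, and the test ligand was applied over a range of concentrations.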

[6] = biological target: Melanocyte-stimulating hormone receptor (Homo sapiens, UniProt Q01726); test: Inhibition of [125I]NDP-MSH (radioligand) binding to human MC1R at 10 um concentration stably expressed in HEK293 cells; format: cell-based; settings: for Inhibition: hek293
In short: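 Competition binding was run on HEK293 cells stably expressing human MC1R, with [125I]-NDP-MSH as the radioligand. The value is percent inhibition of binding with the test ligand at 10 µM.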

[7] = biological target: T1, Melanocortin receptor 4; test: Inhibition of [125I]-AgRP(83132) (radioligand) binding to the hMC4R stably expressed in HEK293 cells; format: cell-based
In short: (§4)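 Competition binding was run on HEK293 cells stably transfected with human MC4R. The radioligand was [125I]-AgRP(83–132).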

[8] = system: HEK293; test: as §2; format: functional, cell-based, Homo sapiens; in short: as §3
[9] = biological target: T1, Melanocortin receptor 4; test: Inhibition of [125I]-AgRP(83132) (radioligand) binding to the hMC4R stably expressed in HEK293 cells;; format: cell-based; in short: as §4
[10] = system: HEK293; test: Dose-dependent inhibition of cAMP production stimulated by 10 nM a-MSH in HEK293 cells;; format: functional, cell-based, Homo sapiens; in short: as §3
[11] = biological target: T2, Melanocortin receptor 3; test: Inhibition of [125I]NDP-MSH (radioligand) binding to the human MC3R stably expressed in HEK293 cells; format: cell-based; in short: as §1

T2 sequence (P41968 whole entry): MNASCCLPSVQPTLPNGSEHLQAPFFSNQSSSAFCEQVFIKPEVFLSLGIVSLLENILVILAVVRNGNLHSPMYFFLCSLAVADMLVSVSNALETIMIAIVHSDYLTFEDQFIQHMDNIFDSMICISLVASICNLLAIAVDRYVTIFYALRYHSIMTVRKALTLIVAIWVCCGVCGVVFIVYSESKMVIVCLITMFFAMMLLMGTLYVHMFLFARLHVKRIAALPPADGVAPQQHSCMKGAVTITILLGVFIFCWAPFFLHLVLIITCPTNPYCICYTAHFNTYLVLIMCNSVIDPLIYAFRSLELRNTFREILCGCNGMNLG
T1 sequence (P32245 whole entry): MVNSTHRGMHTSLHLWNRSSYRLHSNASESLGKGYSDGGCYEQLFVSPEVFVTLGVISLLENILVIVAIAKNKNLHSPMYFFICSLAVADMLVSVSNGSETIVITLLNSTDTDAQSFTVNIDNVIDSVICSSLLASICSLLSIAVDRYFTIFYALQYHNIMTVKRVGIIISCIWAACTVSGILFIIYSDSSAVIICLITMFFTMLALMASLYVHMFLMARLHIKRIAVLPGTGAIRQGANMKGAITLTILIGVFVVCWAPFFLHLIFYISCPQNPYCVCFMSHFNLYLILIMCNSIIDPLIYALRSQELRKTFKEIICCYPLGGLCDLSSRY
Melanocortin receptor 5, sequence (P33032 whole entry): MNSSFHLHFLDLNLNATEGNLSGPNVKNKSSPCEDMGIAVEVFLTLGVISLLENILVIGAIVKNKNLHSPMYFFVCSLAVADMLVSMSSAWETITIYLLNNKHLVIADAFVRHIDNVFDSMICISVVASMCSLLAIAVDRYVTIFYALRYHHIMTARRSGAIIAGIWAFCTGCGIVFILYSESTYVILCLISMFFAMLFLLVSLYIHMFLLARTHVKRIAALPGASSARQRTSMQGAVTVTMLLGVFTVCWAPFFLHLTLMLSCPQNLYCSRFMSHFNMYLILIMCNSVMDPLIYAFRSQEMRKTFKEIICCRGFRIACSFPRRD
Melanocyte-stimulating hormone receptor, sequence (Q01726 whole entry): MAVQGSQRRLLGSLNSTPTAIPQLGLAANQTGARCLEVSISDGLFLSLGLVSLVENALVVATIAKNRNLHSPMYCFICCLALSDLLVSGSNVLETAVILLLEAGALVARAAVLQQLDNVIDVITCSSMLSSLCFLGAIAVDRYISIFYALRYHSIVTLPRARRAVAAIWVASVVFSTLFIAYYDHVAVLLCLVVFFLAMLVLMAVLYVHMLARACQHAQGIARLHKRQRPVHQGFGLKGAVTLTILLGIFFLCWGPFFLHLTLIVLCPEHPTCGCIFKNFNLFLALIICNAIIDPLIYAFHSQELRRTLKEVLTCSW

Row | Structure (SMILES) | Stimulation [1] [%] | Ki [2] [µM] | further results
1 | NCCC(=O)N[C@H](Cc1ccc(Cl)cc1Cl)C(=O)N1CCN(C2(CNC(=O)c3ccncc3)CCCCC2)CC1 | 4.4 | 0.15 | 
2 | NCCC(=O)N[C@H](Cc1ccc(Cl)cc1Cl)C(=O)N1CCN(C2(CNC(=O)c3ccc(Br)cc3)CCCCC2)CC1 | 12 | 0.24 | 
3 | NCCC(=O)N[C@H](Cc1ccc(Cl)cc1Cl)C(=O)N1CCN(C2(CNCCc3ccccc3)CCCCC2)CC1 | 0.4 | 0.011 | Ki [3]: 3.2 µM; Ki [4]: 1.2 µM; IC50 [5]: 0.43 µM; Inhibition [6]: 44%
4 | COc1ccc(CC(=O)NCC2(N3CCN(C(=O)[C@@H](Cc4ccc(Cl)cc4Cl)NC(=O)CCN)CC3)CCCCC2)cc1OC | 2.7 | 0.018 | 
5 | NCCC(=O)N[C@H](Cc1ccc(Cl)cc1Cl)C(=O)N1CCN(C2(CNC(=O)c3ccc(Cl)cc3)CCCCC2)CC1 | 10 | 0.21 | 
6 | NCCC(=O)N[C@H](Cc1ccc(Cl)cc1Cl)C(=O)N1CCN(C2(CNCc3ccc(C(F)(F)F)cc3)CCCCC2)CC1 | 4.1 | 0.045 | 
7 | COc1ccc(C(=O)NCC2(N3CCN(C(=O)[C@@H](Cc4ccc(Cl)cc4Cl)NC(=O)CCN)CC3)CCCCC2)cc1 | 7.7 | 0.25 | 
8 | Cc1ccc(C(=O)NCC2(N3CCN(C(=O)[C@@H](Cc4ccc(Cl)cc4Cl)NC(=O)CCN)CC3)CCCCC2)cc1 | 7.8 | 0.27 | 
9 | NCCC(=O)N[C@H](Cc1ccc(Cl)cc1Cl)C(=O)N1CCN(C2(CNC(=O)Nc3ccc(Cl)cc3)CCCCC2)CC1 | 5.9 | 0.42 | 
10 | COc1ccc(CC(=O)NCC2(N3CCN(C(=O)[C@@H](Cc4ccc(Cl)cc4Cl)NC(=O)CCN)CC3)CCCCC2)cc1 | 0.6 | 0.0042 | Ki [7]: 0.0028 µM; Ki [3]: 1.1 µM; Ki [4]: 0.54 µM; IC50 [8]: 0.15 µM; Ki [6]: 5.7 µM
11 | NCCC(=O)N[C@H](Cc1ccc(Cl)cc1Cl)C(=O)N1CCN(C2(CNCC3CCCCC3)CCCCC2)CC1 | 5.1 | 0.22 | 
12 | NCCC(=O)N[C@H](Cc1ccc(Cl)cc1Cl)C(=O)N1CCN(C2(CNC(=O)c3ccc(OC(F)(F)F)cc3)CCCCC2)CC1 | 8.9 | 0.4 | 
13 | CN(C)c1ccc(NC(=O)NCC2(N3CCN(C(=O)[C@@H](Cc4ccc(Cl)cc4Cl)NC(=O)CCN)CC3)CCCCC2)cc1 | 2.7 | 0.062 | 
14 | NCCC(=O)N[C@H](Cc1ccc(Cl)cc1Cl)C(=O)N1CCN(C2(CNC(=O)c3ccccc3)CCCCC2)CC1 | 5.1 | 0.22 | 
15 | NCCC(=O)N[C@H](Cc1ccc(Cl)cc1Cl)C(=O)N1CCN(C2(CNC(=O)c3ccc([N+](=O)[O-])cc3)CCCCC2)CC1 | 6.7 | 0.12 | 
16 | NCCC(=O)N[C@H](Cc1ccc(Cl)cc1Cl)C(=O)N1CCN(C2(CNC(=O)c3ccc(F)cc3)CCCCC2)CC1 | 7.9 | 0.19 | 
17 | COc1cccc(CC(=O)NCC2(N3CCN(C(=O)[C@@H](Cc4ccc(Cl)cc4Cl)NC(=O)CCN)CC3)CCCCC2)c1 | 1.8 | 0.0076 | Ki [3]: 0.65 µM; Ki [4]: 0.47 µM; Ki [6]: 2.8 µM
18 | CC(C)CNCC1(N2CCN(C(=O)[C@@H](Cc3ccc(Cl)cc3Cl)NC(=O)CCN)CC2)CCCCC1 | 0.7 | 0.18 | 
19 | CC(C)(C)c1ccc(C(=O)NCC2(N3CCN(C(=O)[C@@H](Cc4ccc(Cl)cc4Cl)NC(=O)CCN)CC3)CCCCC2)cc1 | 8.2 | 0.52 | 
20 | NCCC(=O)N[C@H](Cc1ccc(Cl)cc1Cl)C(=O)N1CCN(C2(CNCc3ccc(F)cc3)CCCCC2)CC1 | 6.4 | 0.061 | 
21 | COc1ccccc1C(=O)NCC1(N2CCN(C(=O)[C@@H](Cc3ccc(Cl)cc3Cl)NC(=O)CCN)CC2)CCCCC1 | 6.5 | 0.35 | 
22 | NCCC(=O)N[C@H](Cc1ccc(Cl)cc1Cl)C(=O)N1CCN(C2(CNC(=O)c3cccnc3)CCCCC2)CC1 | 4.3 | 0.22 | 
23 | NCCC(=O)N[C@H](Cc1ccc(Cl)cc1Cl)C(=O)N1CCN(C2(CNC(=O)Cc3ccc(Cl)cc3)CCCCC2)CC1 | 1.4 | 0.023 | 

Row | Structure (SMILES) | Stimulation [1] [%] | Ki [2] [µM] | further results
24 | NCCC(=O)N[C@H](Cc1ccc(Cl)cc1Cl)C(=O)N1CCN(C2(CNCCCc3ccccc3)CCCCC2)CC1 | 2.8 | 0.06 | 
25 | NCCC(=O)N[C@H](Cc1ccc(Cl)cc1Cl)C(=O)N1CCN(C2(CNC(=O)c3cccs3)CCCCC2)CC1 | 5.1 | 0.23 | 
26 | NCCC(=O)N[C@H](Cc1ccc(Cl)cc1Cl)C(=O)N1CCN(C2(CNC(=O)C(F)(F)F)CCCCC2)CC1 | 0.9 | 0.49 | 
27 | NCCC(=O)N[C@H](Cc1ccc(Cl)cc1Cl)C(=O)N1CCN(C2(CNC(=O)Cc3ccc(F)cc3)CCCCC2)CC1 | 2.3 | 0.021 | 
28 | NCCC(=O)N[C@H](Cc1ccc(Cl)cc1Cl)C(=O)N1CCN(C2(CNCc3ccccc3F)CCCCC2)CC1 | 4.7 | 0.012 | Ki [7]: 0.013 µM; Ki [3]: 2.3 µM; Ki [4]: 1.4 µM; IC50 [8]: 0.76 µM; Inhibition [6]: 45%
29 | N#Cc1ccc(CNCC2(N3CCN(C(=O)[C@@H](Cc4ccc(Cl)cc4Cl)NC(=O)CCN)CC3)CCCCC2)cc1 | 5 | 0.092 | 
30 | NCCC(=O)N[C@H](Cc1ccc(Cl)cc1Cl)C(=O)N1CCN(C2(CNC(=O)Cc3ccccc3)CCCCC2)CC1 | 1.6 | 0.0088 | Ki [3]: 0.71 µM; Ki [4]: 0.92 µM; Ki [9]: 0.0064 µM; IC50 [10]: 0.26 µM; Inhibition [6]: 47%
31 | NCCC(=O)N[C@H](Cc1ccc(Cl)cc1Cl)C(=O)N1CCN(C2(CNC(=O)c3ccc(C(F)(F)F)cc3)CCCCC2)CC1 | 8.7 | 0.34 | 
32 | NCCC(=O)N[C@H](Cc1ccc(Cl)cc1Cl)C(=O)N1CCN(C2(CNCc3ccccn3)CCCCC2)CC1 | 3 | 0.036 | 
33 | NCCC(=O)N[C@H](Cc1ccc(Cl)cc1Cl)C(=O)N1CCN(C2(CNCc3nccs3)CCCCC2)CC1 | 4.9 | 0.049 | 
34 | NCCC(=O)N[C@H](Cc1ccc(Cl)cc1Cl)C(=O)N1CCN(C2(CNC(=O)c3ccco3)CCCCC2)CC1 | 4.5 | 0.26 | 
35 | CC(C)(C)CCNCC1(N2CCN(C(=O)[C@@H](Cc3ccc(Cl)cc3Cl)NC(=O)CCN)CC2)CCCCC1 | 3.6 | 0.34 | 
36 | NCCC(=O)N[C@H](Cc1ccc(Cl)cc1Cl)C(=O)N1CCN(C2(CNC(=O)Nc3ccc([N+](=O)[O-])cc3)CCCCC2)CC1 | 11 | 0.54 | 
37 | NCCC(=O)N[C@H](Cc1ccc(Cl)cc1Cl)C(=O)N1CCN(C2(CNC(=O)Nc3ccc(F)cc3)CCCCC2)CC1 | 5.5 | 0.21 | 
38 | NCCC(=O)N[C@H](Cc1ccc(Cl)cc1Cl)C(=O)N1CCN(C2(CNC(=O)Cc3cccs3)CCCCC2)CC1 | 3.4 | 0.0084 | Ki [3]: 1.1 µM; Ki [4]: 0.48 µM; Ki [6]: 4.6 µM
39 | COC(=O)c1ccc(NC(=O)NCC2(N3CCN(C(=O)[C@@H](Cc4ccc(Cl)cc4Cl)NC(=O)CCN)CC3)CCCCC2)cc1 | 12 | 0.26 | 
40 | NCCC(=O)N[C@H](Cc1ccc(Cl)cc1Cl)C(=O)N1CCN(C2(CN)CCCCC2)CC1 | 0.5 | 0.29 | 
41 | CN(C)c1ccc(CNCC2(N3CCN(C(=O)[C@@H](Cc4ccc(Cl)cc4Cl)NC(=O)CCN)CC3)CCCCC2)cc1 | 4.2 | 0.11 | 
42 | NCCC(=O)N[C@H](Cc1ccc(Cl)cc1Cl)C(=O)N1CCN(C2(CNCc3ccccc3)CCCCC2)CC1 | 5.1 | 0.018 | 
43 | NCCC(=O)N[C@H](Cc1ccc(Cl)cc1Cl)C(=O)N1CCN(C2(CNCc3cccs3)CCCCC2)CC1 | 8.1 | 0.012 | Ki [4]: 1.9 µM; Ki [11]: 2.4 µM
44 | COc1ccc(NC(=O)NCC2(N3CCN(C(=O)[C@@H](Cc4ccc(Cl)cc4Cl)NC(=O)CCN)CC3)CCCCC2)cc1 | 1 | 0.036 | 
45 | NCCC(=O)N[C@H](Cc1ccc(Cl)cc1Cl)C(=O)N1CCN(C2(CNCc3ccc(OC(F)(F)F)cc3)CCCCC2)CC1 | 2.4 | 0.022 | 
